Only some compounds are listed: those with a hit (about 3.1% of all), similar ones and a draw of the others.
PP5 primary – PP5 phosphatase inhibitors, primary screen, biochemical, fluorescence; AID 1987, 2009; purified PP5c, OMFP substrate fluorescence; inhibition, % at 6.7 µM; hit rate 0.18% among 320,000; Serine/threonine-protein phosphatase 5 (Homo sapiens), P53041;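 active means inhibition above the campaign's mean inhibition across all tested compounds plus 3 SD, cut at about 9.5% in these data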;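 further: 0% = DMSO only and 100% = 100 µM cantharidin control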
Target sequence (P53041 whole entry, looked up): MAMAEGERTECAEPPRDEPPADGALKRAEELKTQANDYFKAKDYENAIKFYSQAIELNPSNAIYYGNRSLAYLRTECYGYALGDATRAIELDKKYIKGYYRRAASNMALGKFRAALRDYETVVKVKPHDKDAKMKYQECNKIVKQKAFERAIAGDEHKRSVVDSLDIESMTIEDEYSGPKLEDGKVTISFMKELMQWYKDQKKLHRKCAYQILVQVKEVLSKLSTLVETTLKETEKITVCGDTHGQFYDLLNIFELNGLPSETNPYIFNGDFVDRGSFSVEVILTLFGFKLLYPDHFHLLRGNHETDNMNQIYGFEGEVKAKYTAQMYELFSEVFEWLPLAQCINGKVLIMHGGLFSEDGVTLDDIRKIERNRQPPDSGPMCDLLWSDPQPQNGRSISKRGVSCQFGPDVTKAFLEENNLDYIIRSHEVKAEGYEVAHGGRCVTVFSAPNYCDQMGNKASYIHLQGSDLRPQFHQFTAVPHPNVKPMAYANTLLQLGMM
core dimer inh – inhibitors of HCV core protein dimerization, primary screen, biochemical, TR-FRET, high-throughput; TR-FRET GST/Flag-core106 dimerization, 1536-well; hit rate 0.33% among 300,000; inhibition, % at 5 µM; AID 1899, 2009;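 active means inhibition above the mean of all tested compounds plus 3 SD, set per screening campaign, cut at about 45% in these data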
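Test system: GST/Flag-tagged HCV core106 proteins; Medium: KF-containing HEPES buffer, pH 7.45, DTT, CHAPS, BSA; Times: compound-protein-antibody incubation 4 h at 22.5 °C; Detection: TR-FRET 671 and 617 nm emission; Benchmarks: wells lacking GST-core106 and wells with excess unlabelled core106.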
NadD inh – inhibitors of S. aureus NadD, primary screen, biochemical, colorimetric, uHTS; Nicotinate-nucleotide adenylyltransferase NadD (Staphylococcus aureus N315); purified NadD enzyme, colorimetric absorbance read-out; inhibition, % at 20 µM; hit rate 0.78% among 360,000; AID 602399, 2012; in the data active means inhibition above about 26%
PP1 counter – PP1-alpha phosphatase inhibitors, primary screen, counter-screen for PP5 inhibitor project, biochemical, fluorescence, OMFP substrate, single point; hit rate 0.9% among 320,000; inhibition, % at 6.7 µM; AID 2235, 2010; Serine/threonine-protein phosphatase PP1-alpha catalytic subunit (Homo sapiens), P62136; purified PP1alpha;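 active means inhibition above the mean inhibition of all tested compounds plus 3 SD, computed separately for each screening campaign, cut at about 15% in these data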
Myeloid diff MLP – induction of myeloid progenitor differentiation, primary screen, cell-based, flow cytometry, MLPCN library; AID 624256, 2012; calls only at 10 µM; hit rate 1% among 360,000; ER-HoxA9 myeloid progenitors, lysozyme-GFP differentiation;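 active means normalized GFP-positive differentiation at or above the plate's own cutoff, the solvent-only control mean plus 3 SD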;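 further: cells exposed to compound for four days before flow analysis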
CTSL1 counter – Fasciola hepatica cathepsin L1 inhibitors, primary screen, counter-screen for PFM18AAP inhibitor project, biochemical, QFRET, fluorogenic peptide substrate. inhibition, % at 5.96 µM. recombinant F. hepatica cathepsin L1, Z-Leu-Arg-MCA fluorescence. hit rate 0.49% among 300,000. AID 1906, 2009;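 active means inhibition above the mean of all tested compounds plus 3 SD, set per screening campaign, cut at about 17% in these data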;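 further: 0% = plate median of test compound wells and 100% = 1 µM Z-Phe-Ala-diazomethylketone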
NadD conf – inhibitors of S. aureus NadD, confirmation, biochemical, colorimetric, single concentration | hit rate 13% among 2,000 | shares compounds with NadD inh | inhibition, % at 20 µM | purified S. aureus NadD, colorimetric enzyme assay | AID 624309, 2012; in the data active means inhibition mostly above about 42%, no sharp cut-off; inactive means mostly below about 42%
* = called active by the depositor; i = inactive; ? = inconclusive; . = no result given.

SMILES | PP5 primary | core dimer inh | NadD inh | PP1 counter | Myeloid diff MLP | CTSL1 counter | NadD conf
Cc1cccc(N2CCN(C(=O)CCCCCn3c(=S)[nH]c4ccc(N5CCOCC5)cc4c3=O)CC2)c1C | 0.7 | 28.6 | 45.9* | 9.7 | ? | 2.0 | 5.7
CCOc1ccc(C2Nc3cccc4cccc(c34)N2)cc1OC | 1.0 | -24.9 | 19.9 | -3.5 | i | 2.3 | .
N#CC1(NC(=O)Cn2cc(C(F)(F)F)cc(Cl)c2=O)CCCCC1 | 2.3 | -6.8 | -3.9 | 1.7 | ? | -0.7 | .
Cc1ccc(Cl)cc1Nc1nc(-c2sc(NC(=O)c3cccc(Cl)c3)nc2C)cs1 | -0.1 | -19.6 | . | 3.5 | . | -1.1 | .
Cc1ccccc1CN1C(=O)c2ccccc2C1c1nnnn1C(C)C (stereo not drawn) | . | . | -5.5 | . | i | . | .
COc1cc2c(cc1NC(=O)C(C)N1CCN(S(=O)(=O)c3ccccc3[N+](=O)[O-])CC1)oc1ccccc12 (stereo not drawn) | 1.7 | 11.8 | 37.6* | -5.7 | i | -1.5 | -0.6
CC(C)=CCC/C(C)=C/CNC(=O)C[C@H]1C[C@H](C(=O)N(C(C)C)C(C)C)[C@@]2(C)c3[nH]c4cc(-c5ccco5)ccc4c3CCN2C1=O | . | . | 33.5* | . | i | . | -1.6
Cc1ccc(OC(=O)N(C)C[C@@H]2OCc3cn(nn3)CCCC(=O)N([C@@H](C)CO)C[C@H]2C)cc1 | . | . | -3.3 | . | i | . | .
OC(c1ccccc1)c1ncc(-c2ccccc2Cl)[nH]1 (stereo not drawn) | . | . | -8.3 | . | i | . | .
NS(=O)(=O)c1ccc(N2CCN(CCOc3ccc(Cl)cc3)CC2)nc1 | 1.0 | -2.0 | -8.3 | 0.2 | i | 2.4 | .
O=C(Nc1ccc(N2CCCC2)cc1)c1cccc(-c2cc3ccccc3oc2=O)c1 | 1.9 | 34.8 | 57.2* | 13.3 | i | -2.1 | 6.2
CC1Cc2ccccc2N1Cc1nc2scc(-c3cccs3)c2c(=O)[nH]1 (stereo not drawn) | 2.8 | 55.2* | 46.0* | 12.4 | i | -1.6 | -4.5
COc1ccc(CCNC(=O)CCn2c(=O)c3cccn3c3cccnc32)cc1OC | 1.6 | 4.2 | -7.6 | -0.7 | i | 1.4 | .
Cc1ccc(Cn2c(C(C)Nc3nc(-c4ccc(C)cc4)cs3)nc3cc(Cl)c(Cl)cc32)cc1 (stereo not drawn) | 1.2 | -26.2 | 35.2* | 1.4 | i | -5.4 | 24.9
CCOC(=O)CSc1nc2ccc(NC(=O)CSc3nnnn3Cc3ccccc3)cc2s1 | 3.8 | 3.3 | 11.8 | 9.7 | i | 1.4 | .
C=CCn1c(=NC(=O)c2cc(-c3cccs3)nc3ccccc23)sc2cc(S(N)(=O)=O)ccc21 | 1.6 | 6.3 | 50.8* | 16.1* | i | -1.0 | 59.1*
CCc1ccc(OCC(=O)Nc2ccc(N3CCN(C(=O)c4ccccc4)CC3)cc2)cc1 | -0.4 | 15.7 | 0.2 | 2.5 | i | 2.3 | .
COc1ccc(OC)c(/C=N\NC(=O)c2ccc(-c3ccccc3)cc2)c1 | . | . | 10.6 | . | i | . | .
CCC1CCCCN1c1ccc([N+](=O)[O-])cc1/C=N/NC(=O)Cn1c2ccccc2c(=O)c2ccccc21 (stereo not drawn) | 2.0 | 47.2* | 51.0* | 0.5 | i | 0.8 | 3.3
Cc1ccc(NC(=O)/C=C/c2cccc(C(F)(F)F)c2)cc1 | 2.5 | -1.9 | -10.3 | 2.3 | i | 4.9 | .
C=C(CN(C)C)C(=O)c1cc(C)ccc1C | . | . | 31.6* | . | . | . | 45.6
COc1cccc(N(C(=O)c2ccco2)c2nc(-c3sc(NC(=O)c4ccco4)nc3C)cs2)c1 | 6.4 | -3.0 | 35.9* | -2.6 | i | 0.8 | 46.0
O=C1C=CC(=O)N1CCNc1ncc(C(F)(F)F)cc1Cl | . | . | 4.0 | . | ? | . | .
COc1ccccc1NS(=O)(=O)c1cc(NC(=O)Nc2ccc(Cl)cc2Cl)ccc1N1CCCCC1 | 3.1 | 35.1 | 42.7* | 8.4 | i | -4.0 | 17.3
COC(=O)c1ccc(Cn2nnc3c(=O)[nH]c(C4CCCN(S(=O)(=O)c5ccc(C)cc5)C4)nc32)cc1 (stereo not drawn) | 0.8 | 21.2 | 28.9* | -1.5 | i | -1.9 | 1.5
SMILES | PP5 primary | core dimer inh | NadD inh | PP1 counter | Myeloid diff MLP | CTSL1 counter | NadD conf
O=C(NC1CC1)C1CCN(S(=O)(=O)c2cc(Cl)ccc2Cl)CC1 | 2.7 | 0.8 | -0.7 | -0.2 | i | -0.7 | .
Cc1ccc(C(=O)Nc2cccc([N+](=O)[O-])c2)cc1S(=O)(=O)Nc1ccc(NC(=O)c2ccccc2)cc1 | 1.5 | 14.9 | 42.3* | 2.1 | i | 0.4 | 38.2*
COc1cc(/C=C2\SC(=O)N(Cc3ccc(Cl)cc3)C2=O)cc([N+](=O)[O-])c1O | . | . | 37.3* | . | i | . | 11.3
Cc1cc(C)cc(N(CCC#N)C(=O)COC(=O)c2nc3nc(C)cc(C)n3n2)c1 | -0.4 | 1.1 | -3.8 | -4.0 | . | -2.5 | .
O=C(Nc1ccc(Cl)cc1)[C@@H]1[C@@H]2C(=O)N(c3ccc4ccccc4c3)C(=O)[C@@H]2[C@H]2C=CC=NN21 | 2.1 | 59.6* | 56.6* | 15.2* | i | 7.8 | 30.6
CCCCN1/C(=C/c2cccc[n+]2C)Sc2cc(NC(C)=O)ccc21 | 2.6 | -4.6 | 8.4 | -3.0 | i | 4.2 | .
CCC(=O)c1ccc(N2CCN(C(=O)c3cccs3)CC2)c(F)c1 | 5.3 | 0.7 | -4.5 | 0.5 | i | -2.5 | .
Cc1ccc(NC(=O)C/C(N)=N/OC(=O)Nc2cccc(Cl)c2)cc1 | 0.6 | . | 0.5 | -4.6 | i | . | .
COc1cccc(CN2CCNC(=O)C2CC(=O)N(C)C2CCCCC2)c1 (stereo not drawn) | -1.9 | -1.0 | -1.0 | -2.8 | i | -0.9 | .
Cc1c(CC(=O)O)c(=O)oc2cc(OCc3ccc(Cl)cc3)ccc12 | 1.1 | 4.3 | -3.8 | 5.6 | i | 4.5 | .
C=CCn1c(=NC(=O)c2sc3ccccc3c2Cl)sc2cc(S(N)(=O)=O)ccc21 | -0.1 | -1.0 | 35.9* | 11.4 | i | -1.1 | 0.0
Cc1ccccc1-n1nc2c(c1NC(=O)c1c(-c3ccccc3Cl)noc1C)CSC2 | 1.4 | 12.0 | 63.2* | 4.2 | i | -1.5 | 34.4

Assay outcomes deposited in PubChem by several laboratories.
